Values after ≈ are worked out from the molar mass of the structure shown.
Assays:
[1] = test system: Staphylococcus aureus; assay: Antibacterial activity against methicillin-resistant Staphylococcus aureus by broth liquid microdilution method; assay type: functional
Summary of the method: (§1)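 Isolates were identified on an automated MicroScan WalkAway 96 system. Susceptibility was tested by broth microdilution following CLSI guidelines. MIC was taken as the lowest concentration giving complete inhibition of bacterial growth. S. aureus ATCC 29213 served as the control strain.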

[2] = test system: Staphylococcus aureus; assay: Antibacterial activity against Staphylococcus aureus ATCC 29213 by broth liquid microdilution method; assay type: functional; summary of the method: as §1
[3] = test system: Enterococcus faecalis; assay: Antibacterial activity against linezolid-resistant Enterococcus faecalis by broth liquid microdilution method; assay type: functional; summary of the method: as §1
[4] = test system: Staphylococcus aureus; assay: Antibacterial activity against methicillin-sensitive Staphylococcus aureus by broth liquid microdilution method; assay type: functional; summary of the method: as §1
[5] = test system: Enterococcus faecium; assay: Antibacterial activity against vancomycin-resistant Enterococcus faecium by broth liquid microdilution method; assay type: functional; summary of the method: as §1
[6] = test system: Enterococcus faecium; assay: Antibacterial activity against vancomycin-resistant Enterococcus faecium clinical isolates by broth liquid microdilution method; assay type: functional; summary of the method: as §1
[7] = test system: Enterococcus faecalis; assay: Antibacterial activity against linezolid-resistant Enterococcus faecalis clinical isolates by broth liquid microdilution method; assay type: functional; summary of the method: as §1
[8] = test system: Staphylococcus aureus; assay: Potency index, ratio of linezolid MIC to test compound MIC for methicillin-sensitive Staphylococcus aureus; assay type: functional
[9] = test system: Staphylococcus aureus; assay: Antibacterial activity against methicillin-resistant Staphylococcus aureus clinical isolates by broth liquid microdilution method; assay type: functional; summary of the method: as §1
[10] = test system: Staphylococcus aureus; assay: Potency index, ratio of linezolid MIC to test compound MIC for Staphylococcus aureus ATCC 29213; assay type: functional
Summary of the method: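 MIC by broth microdilution per CLSI guidelines, taken as the lowest concentration giving complete growth inhibition; isolates identified on MicroScan WalkAway 96; S. aureus ATCC29213 used as control strain. Index expressed as linezolid MIC divided by test compound MIC.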

[11] = test system: Staphylococcus aureus; assay: Antibacterial activity against methicillin-sensitive Staphylococcus aureus clinical isolates by broth liquid microdilution method; assay type: functional; summary of the method: as §1
[12] = molecular target: T1, MAO-A (amine oxidase [flavin-containing] A) (Homo sapiens, UniProt P21397); assay: Inhibition of recombinant human MAOA expressed in baculovirus infected Sf9 insect cells at 30 uM using luciferin derived substrate pretreated for 15 mins followed by substrate addition and measured after 60 mins by luminescence assay relative to control; conditions: probe luciferin derived substrate
T1 sequence (P21397 whole entry): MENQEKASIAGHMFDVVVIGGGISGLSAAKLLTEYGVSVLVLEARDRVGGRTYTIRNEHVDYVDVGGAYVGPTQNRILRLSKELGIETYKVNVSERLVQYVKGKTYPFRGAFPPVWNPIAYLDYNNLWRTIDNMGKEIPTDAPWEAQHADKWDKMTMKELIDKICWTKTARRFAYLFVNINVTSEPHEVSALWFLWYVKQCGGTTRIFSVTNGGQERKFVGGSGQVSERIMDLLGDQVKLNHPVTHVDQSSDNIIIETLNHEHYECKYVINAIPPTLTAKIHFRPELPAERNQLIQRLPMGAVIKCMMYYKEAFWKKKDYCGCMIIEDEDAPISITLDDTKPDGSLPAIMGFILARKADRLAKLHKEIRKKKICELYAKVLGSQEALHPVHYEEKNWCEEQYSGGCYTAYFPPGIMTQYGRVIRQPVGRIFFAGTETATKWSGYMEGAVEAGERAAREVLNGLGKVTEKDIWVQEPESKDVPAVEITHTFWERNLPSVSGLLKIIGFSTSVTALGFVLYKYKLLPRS
Summary of the method: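 Human recombinant MAO-A with MAO-Glo luminescent kit. Compounds in DMSO (final 1% DMSO) preincubated with enzyme 15 min at room temperature, then luciferin derivative substrate added and reacted 60 min at room temperature. Luciferase detection reagent added for 20 min before luminescence read. Buffer replacing enzyme served as 100% inhibition control and DMSO as no-inhibition control; percent inhibition calculated against both.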

Row | SMILES | MIC [1] [µg/mL] | MIC [2] [µg/mL] | MIC [3] [µg/mL] | MIC [4] [µg/mL] | MIC [5] [µg/mL] | other results
1 | COc1cccc(C(=O)N2CCN(/N=C/c3ccc(-c4ccc(N5C[C@H](CNC(C)=O)OC5=O)cc4F)cc3)CC2)c1 | 0.25 (≈ 0.436 µM) | 0.25 (≈ 0.436 µM) | 1 (≈ 1.74 µM) | 0.25 (≈ 0.436 µM) | 1 (≈ 1.74 µM) | 
2 | CC(=O)NC[C@H]1CN(c2ccc(-c3ccc(/C=N/N4CCCCC4)cc3)c(F)c2)C(=O)O1 | 0.25 (≈ 0.57 µM) | 0.25 (≈ 0.57 µM) | 0.25 (≈ 0.57 µM) | 0.25 (≈ 0.57 µM) | 0.5 (≈ 1.14 µM) | 
3 | CC(=O)NC[C@H]1CN(c2ccc(-c3ccc(/C=N/N4CCN(C(=O)c5cccnc5)CC4)cc3)c(F)c2)C(=O)O1 | 0.125 (≈ 0.23 µM) | 0.125 (≈ 0.23 µM) | 0.125 (≈ 0.23 µM) | 0.125 (≈ 0.23 µM) | 0.125 (≈ 0.23 µM) | 
4 | CC(=O)NC[C@H]1CN(c2ccc(-c3ccc(/C=N/N4CCN(C(=O)c5ccc(Cl)cc5)CC4)cc3)c(F)c2)C(=O)O1 | 0.0675 (≈ 0.117 µM) | 0.0675 (≈ 0.117 µM) | 0.25 (≈ 0.432 µM) | 0.0675 (≈ 0.117 µM) | 0.25 (≈ 0.432 µM) | 
5 | C#CCN1CCN(/N=C/c2ccc(-c3ccc(N4C[C@H](CNC(C)=O)OC4=O)cc3F)cc2)CC1 | 0.125 (≈ 0.262 µM) | 0.125 (≈ 0.262 µM) | 0.125 (≈ 0.262 µM) | 0.125 (≈ 0.262 µM) | 0.125 (≈ 0.262 µM) | 
6 | CC(=O)NC[C@H]1CN(c2ccc(-c3ccc(/C=N/N4CCN(C(=O)c5ccco5)CC4)cc3)c(F)c2)C(=O)O1 | 0.25 (≈ 0.469 µM) | 0.25 (≈ 0.469 µM) | 0.25 (≈ 0.469 µM) | 0.125 (≈ 0.234 µM) | 0.25 (≈ 0.469 µM) | 
7 | CC(=O)NC[C@H]1CN(c2ccc(-c3ccc(/C=N/N4CCN(C(=O)c5cnccn5)CC4)cc3)c(F)c2)C(=O)O1 | 0.125 (≈ 0.229 µM) | 0.125 (≈ 0.229 µM) | 0.125 (≈ 0.229 µM) | 0.125 (≈ 0.229 µM) | 0.125 (≈ 0.229 µM) | 
8 | CC(=O)NC[C@H]1CN(c2ccc(-c3ccc(/C=N/N4CCN(C(=O)N(C)C)CC4)cc3)c(F)c2)C(=O)O1 | 0.0675 (≈ 0.132 µM) | 0.0675 (≈ 0.132 µM) | 0.25 (≈ 0.49 µM) | 0.0675 (≈ 0.132 µM) | 0.25 (≈ 0.49 µM) | 
9 | CC(=O)NC[C@H]1CN(c2ccc(-c3ccc(/C=N/N4CC[S+]([O-])CC4)cc3)c(F)c2)C(=O)O1 | 0.0675 (≈ 0.143 µM) | 0.0675 (≈ 0.143 µM) | 0.0675 (≈ 0.143 µM) | 0.0675 (≈ 0.143 µM) | 0.0675 (≈ 0.143 µM) | MIC [6]: 0.0625 to 0.5 µg/mL (≈ 0.132 to 1.06 µM); MIC50 [6]: 0.125 µg/mL (≈ 0.265 µM); MIC90 [6]: 0.5 µg/mL (≈ 1.06 µM); MIC [7]: 0.0625 to 0.25 µg/mL (≈ 0.132 to 0.529 µM); MIC50 [7]: 0.125 µg/mL (≈ 0.265 µM); MIC90 [7]: 0.5 µg/mL (≈ 1.06 µM); Ratio [8]: 15 - 30; MIC50 [9]: 0.125 µg/mL (≈ 0.265 µM); MIC90 [9]: 0.25 µg/mL (≈ 0.529 µM); Ratio [10]: 15 - 30; MIC [11]: 0.0625 to 0.25 µg/mL (≈ 0.132 to 0.529 µM); MIC50 [11]: 0.125 µg/mL (≈ 0.265 µM); MIC90 [11]: 0.25 µg/mL (≈ 0.529 µM); inhibition at 1 h, 30 µM [12]: 88%
10 | CC(=O)NC[C@H]1CN(c2ccc(-c3ccc(/C=N/N4CCN(C(=O)c5ccc(C(F)(F)F)cc5)CC4)cc3)c(F)c2)C(=O)O1 | 0.125 (≈ 0.204 µM) | 0.125 (≈ 0.204 µM) | 0.125 (≈ 0.204 µM) | 0.125 (≈ 0.204 µM) | 0.125 (≈ 0.204 µM) | 
11 | CC(=O)NC[C@H]1CN(c2ccc(-c3ccc(/C=N/N4CCN(C(=O)c5cccs5)CC4)cc3)c(F)c2)C(=O)O1 | 0.25 (≈ 0.455 µM) | 0.125 (≈ 0.227 µM) | 0.5 (≈ 0.91 µM) | 0.25 (≈ 0.455 µM) | 0.5 (≈ 0.91 µM) | 
12 | CC(=O)NC[C@H]1CN(c2ccc(-c3ccc(/C=N/N4CCN(Cc5ccccc5)CC4)cc3)c(F)c2)C(=O)O1 | 0.125 (≈ 0.236 µM) | 0.125 (≈ 0.236 µM) | 0.125 (≈ 0.236 µM) | 0.125 (≈ 0.236 µM) | 0.125 (≈ 0.236 µM) | 
13 | CCC(=O)N1CCN(/N=C/c2ccc(-c3ccc(N4C[C@H](CNC(C)=O)OC4=O)cc3F)cc2)CC1 | 0.125 (≈ 0.252 µM) | 0.125 (≈ 0.252 µM) | 0.125 (≈ 0.252 µM) | 0.125 (≈ 0.252 µM) | 0.125 (≈ 0.252 µM) | 
14 | COc1ccccc1C(=O)N1CCN(/N=C/c2ccc(-c3ccc(N4C[C@H](CNC(C)=O)OC4=O)cc3F)cc2)CC1 | 0.125 (≈ 0.218 µM) | 0.5 (≈ 0.872 µM) | 0.125 (≈ 0.218 µM) | 0.0675 (≈ 0.118 µM) | 0.125 (≈ 0.218 µM) | 
15 | CC(=O)NC[C@H]1CN(c2ccc(-c3ccc(/C=N/N4CCN(C(=O)CN)CC4)cc3)c(F)c2)C(=O)O1 | 0.25 (≈ 0.503 µM) | 0.125 (≈ 0.252 µM) | 0.5 (≈ 1.01 µM) | 0.25 (≈ 0.503 µM) | 0.5 (≈ 1.01 µM) | 
16 | CC(=O)NC[C@H]1CN(c2ccc(-c3ccc(CNCc4cnn[nH]4)cc3)c(F)c2)C(=O)O1 [RADEZOLID] | 0.5 (≈ 1.14 µM) | 0.5 (≈ 1.14 µM) | 0.5 (≈ 1.14 µM) | 0.5 (≈ 1.14 µM) | 0.5 (≈ 1.14 µM) | 
